In ChEMBL document CHEMBL4602726, “Discovery of the First Vitamin K Analogue as a Potential Treatment of Pharmacoresistant Seizures” (J Med Chem, 2020):

Columns and labels:
[1] = Toxicity in CF1 mouse assessed as induction of motor impairment during acute (1 hr) observation period by rotarod assay; details: CF1, mouse, in vivo
How it was run: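 Male CF-1 mice, ip dosing in miglyol 840/DMSO (95%/5%), up to 800 mg/kg. Rotarod at 6 rpm done 1 h after dosing, on the same animals just before 6 Hz testing. Falling three times within one minute scored as impaired; animals also inspected visually.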

[2] = AUClast in CD1 mouse at 20 mg/kg, ip measured after 0.083 to 24 hrs by LC-MS/MS analysis; format: ADME, organism-based; parameters: time lower 0.083 hr, dose 20 mg/kg, time upper 24 hr, route intraperitoneal; details: in vivo
How it was run: (§1)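 Male CD-1 mice, 3 per route. Oral and ip at 20 mg/kg by gavage needle; iv at 5 mg/kg by tail vein. Vehicles were 20% DMA:40% PEG300:40% H2O for oral/iv and 5% DMSO:95% Neobee for ip. Blood sampled 0.083–24 h, plasma protein-precipitated with acetonitrile plus internal standard, LC-MS/MS (MRM). Non-compartmental analysis, linear trapezoidal AUC.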

[3] = Half life in CD1 mouse at 20 mg/kg, ip measured after 0.083 to 24 hrs by LC-MS/MS analysis; format: ADME, organism-based; details: in vivo; how it was run: as §1
[4] = Toxicity in Zebrafish; parameters: species or system Danio rerio; details: in vivo, read-out: LD50 (the source's name)
[5] = species on record: Danio rerio; assay: Anti-seizure activity in Zebrafish; format: functional, organism-based
How it was run: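 Single 7 dpf zebrafish larvae per well, pretreated 1 h at […] with compound (10 or 5 μM) in E3 buffer from DMSO stock. Then 15 mM PTZ added and movement tracked 15 min in 1-min bins. VPA 5 and 10 mM as positive controls, n=8 per group, one-way ANOVA.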

[6] = species on record: Danio rerio; assay: Anti-seizure activity in Zebrafish larvae assessed as reduction in PTZ-induced increase in total swimming distance in 15 mins at 10 uM pre-incubated for 1 hr prior to PTZ-induced seizure induction relative to control; format: functional; parameters: scale not given: the % may be the effect or the level left
[7] = species on record: Danio rerio; assay: Anti-seizure activity in Zebrafish larvae assessed as reduction in PTZ-induced increase in total swimming distance in 15 mins at 5 uM pre-incubated for 1 hr prior to PTZ-induced seizure induction relative to control; format: functional; parameters: scale not given: the % may be the effect or the level left
[8] = Tmax in CD1 mouse at 20 mg/kg, ip measured after 0.083 to 24 hrs by LC-MS/MS analysis; format: ADME, organism-based; details: in vivo
[9] = Cmax in CD1 mouse at 20 mg/kg, ip measured after 0.083 to 24 hrs by LC-MS/MS analysis; format: ADME, organism-based; parameters: dose 20 mg/kg, route intraperitoneal; details: in vivo; how it was run: as §1
[10] = Half life in mouse; format: ADME, organism-based; details: in vivo
[11] = Toxicity in mouse HT22 cells assessed as inhibition of cell viability at 10 uM incubated for 48 hrs by Cell-titer-Blue dye based fluorescence spectrophotometry relative to control; parameters: species or system HT-22; details: read-out: Activity
How it was run: (§2)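 HT-22 cells in DMEM high glucose with 10% FBS, 2000 per well. Serially diluted compound added after 12 h, incubated 48 h. […] Background subtracted, normalized to control wells.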

[12] = Toxicity in mouse HT22 cells assessed as inhibition of cell viability at 50 uM incubated for 48 hrs by Cell-titer-Blue dye based fluorescence spectrophotometry relative to control; parameters: species or system HT-22; details: read-out: Activity; how it was run: as §2
[13] = species on record: Danio rerio; assay: Increase in ATP concentration in zebrafish at 1 uM incubated for 24 hrs by fluorometric ATP assay relative to control; format: functional
How it was run: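 7 dpf zebrafish larvae, one per well, kept at 28.5°C for 24 h with compound in E3 buffer (DMSO stock). DMSO vehicle in control wells. Twelve fish per condition pooled, flash-frozen, homogenized in ATP buffer and centrifuged. ATP in the supernatant read by fluorescence at ex 535/em 587 nm, normalized to total protein (BCA), and expressed as nmole/mg relative to DMSO control. n = 7–13.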

[14] = tested on: Mus musculus; assay: Anti-seizure activity in ip dosed CF1 mouse assessed as attenuation of psychomotor seizures at stimulus intensities of 42 mA at pre-treated at 1 hr before test by 6 Hz limbic seizure test relative to control; format: functional
[15] = Drug reactivity with 2-mercaptoethanol measured over 6 hrs; format: physicochemical

SMILES	Activity [7]	inhibition at 48 h, 10 µM [11]	inhibition at 48 h, 50 µM [12]	other results
CC[C@@H](C(N)=O)N1CCCC1=O	–	–	–	TD50 at 1 h [1]: > 500 mg/kg
C#CCNC1=CC(=O)c2ccccc2C1=O	7.4%	–	–	AUC(0-t) [2]: 978 ng·h/mL; half-life [3]: 66 min; LC50 [4]: > 20 µM; EC50 [5]: 20 µM; Activity [6]: 5.4%; Tmax [8]: 15 min; Cmax [9]: 1490 ng/mL; half-life [10]: 66 min
O=C1C=C(NCC2CC2)C(=O)c2ccccc21	-10.1%	16.8%	54.1%	Activity [6]: -10.1%
CCC(O)CNC1=CC(=O)c2ccccc2C1=O (stereo not drawn)	–	38.6%	69%	–
O=C1C=C(NCCC2CCCCC2)C(=O)c2ccccc21	–	0.07%	2.09%	–
CC(C)(C)CNC1=CC(=O)c2ccccc2C1=O	–	10.8%	22.4%	–
O=C1C=C(NCCC2CC2)C(=O)c2ccccc21	–	34.7%	56.4%	–
CC1=C(NCCC(C)(C)C)C(=O)c2ccccc2C1=O	3.3%	10.2%	17.5%	–
CC(C)(C)CCCNC1=CC(=O)c2ccccc2C1=O	-3%	3.81%	6.75%	–
CC(C)(O)CCNC1=CC(=O)c2ccccc2C1=O	9.5%	25.5%	59.7%	Activity [6]: -5.6%
CC(C)=CCNC1=CC(=O)c2ccccc2C1=O	-4.4%	15%	38.3%	–
CC(C)CCCNC1=CC(=O)c2ccccc2C1=O	–	28.8%	21.3%	–
CC(O)CCNC1=CC(=O)c2ccccc2C1=O (stereo not drawn)	0.78%	19.4%	64.2%	–
CC1=C(NCCC(C)C)C(=O)c2ccccc2C1=O	–	11.2%	21.4%	–
CC(C)CC(C)NC1=CC(=O)c2ccccc2C1=O (stereo not drawn)	–	2.09%	15%	–
O=C1C=C(NCCC2CCCC2)C(=O)c2ccccc21	45%	35.4%	43.8%	–
CN(CCCNC1=CC(=O)c2ccccc2C1=O)c1ccccc1	7.3%	11.5%	10.2%	–
O=C1C=C(NCCC2CCC2)C(=O)c2ccccc21	–	27.2%	36.3%	Activity [13]: 21.4%
CCN(C)CCNC1=CC(=O)c2ccccc2C1=O	–	86.2%	101%	–
O=C1C=C(NCC2CCC2)C(=O)c2ccccc21	–	33.7%	62.3%	–
CCC(C)CNC1=CC(=O)c2ccccc2C1=O (stereo not drawn)	23%	14.8%	41.2%	–
CC(C)(C)CCNC1=CC(=O)c2ccccc2C1=O	–	11.9%	17%	–
CN(C)CCNC1=CC(=O)c2ccccc2C1=O	–	82.6%	99.8%	–
CCN(CC)CCNC1=CC(=O)c2ccccc2C1=O	-7.2%	83.8%	100%	Activity [6]: 27%
CN(C)CCCNC1=CC(=O)c2ccccc2C1=O	–	74.5%	96.7%	Activity [6]: -2.9%
CC(CO)CCNC1=CC(=O)c2ccccc2C1=O (stereo not drawn)	-2.4%	25.7%	76.7%	Activity [6]: 8.2%
C=C(C)[C@@H]1CCC(C)=C[C@H]1c1c(O)cc(CCCCC)cc1O [CANNABIDIOL]	–	–	–	ED50 [14]: 174 mg/kg
NC(=O)OCC(COC(N)=O)c1ccccc1 [FELBAMATE]	–	–	–	TD50 at 1 h [1]: 452 mg/kg; ED50 [14]: 97.5 mg/kg
CC1=CC(=O)c2ccccc2C1=O [MENADIONE]	–	–	–	LC50 [4]: 6 µM; EC50 [5]: 3 µM; Drug metabolism [15]: Metabolite_Detected; half-life [10]: 27 min
CCCC(CCC)C(=O)O [VALPROIC ACID]	–	–	–	ED50 [14]: 289 mg/kg
